Shown is part of a subset that was picked to be rich in hits.
T cruzi repl = T. cruzi replication inhibition. T. cruzi beta-gal in NIH3T3, luminescence, 90 h. inhibition, % (test concentration not listed). hit rate 1.4% among 300,000;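 active = mean inhibition across valid replicates above about 55%, limit read from the data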;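 also: signal also drops with host cell toxicity which is not excluded here; 0% = plate median of DMSO wells and 100% = zero luminescence signal; higher percent means less beta-gal luminescence so fewer parasites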
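System: Mouse NIH/3T3 fibroblasts infected with β-gal-expressing T. cruzi Tulahuen C4 | Quantity: NIH/3T3 cells, 5,000 per well | Reagent: 5000 reporter trypomastigotes per well | Dosing: Compound pinned at 50 nL/well, DMSO | Schedule: 3 h host attachment, then at least 90 h co-culture | Detection: GalScreen luminescence, 60 min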
UPR CHOP act = activators of apoptotic arm of unfolded protein response (CHOP) | activation, % at 10 µM | CHO-CHOP luciferase reporter, UPR activation, luminescence; percent of tunicamycin response over DMSO baseline | hit rate 0.34% among 330,000;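 active = at 10 µM dose, activation of 40% or more, normalized to positive control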;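 also: 100% = tunicamycin at 10 µg/mL and 0% = DMSO alone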
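System: CHO-CHOP luciferase reporter cell line; amount: 500 cells/well; buffer or medium: F12 medium containing 10% fetal bovine serum; incubation: 6 h compound exposure at 37 °C after overnight seeding; measured by: luciferase luminescence after 10 min with Steady-Glo reagent; evaluation: % reporter activation, DMSO baseline versus tunicamycin full activation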
Dynein transport = dynein cargo transport inhibition. hit rate 0.47% among 220,000. z-score, hits read low. AID 1381. 3617.4 mouse cells, GR-EGFP nuclear translocation imaging; test concentration mostly 20 µM; stimulated with dexamethasone, 1 µM; stronger effect = lower value;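 active = plate z-score of nuclear minus cytoplasmic receptor signal below a set negative limit, without overly bright fluorescence or cell loss, cut at about -3.5 in these data, passing the limit was not always enough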;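 also: z-score of nuclear minus cytoplasmic ring GR-EGFP intensity difference per well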
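Buffer or medium – tet-free medium with charcoal-stripped serum · Signal – automated 10x imaging of fixed Hoechst-stained cells · Also added – dexamethasone agonist, 1.0 µM final, for 30 min · Incubation – induction 48 h, compound 1 h, agonist 30 min · Read-out – GR-EGFP nuclear translocation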
CHOP inhibitor = CHOP inhibition in unfolded protein response; AID 2732; hit rate 3.8% among 220,000; CHO-K1 CHOP-promoter luciferase, tunicamycin-induced, 15-18 h; inhibition, % at 10 µM;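 active = compounds that reduced the stress-induced luciferase reporter signal by more than about 70% of percent inhibition, limit read from the data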;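 also: 0% = tunicamycin plus vehicle and 100% = wells without tunicamycin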
XBP1 UPR activ = activators of adaptive arm of unfolded protein response (XBP1). CHO-XBP1 luciferase reporter, IRE1-XBP1 UPR activation, luminescence; percent of tunicamycin response, DMSO as zero. activation, % at 20 µM. hit rate 0.33% among 330,000;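 active = versus positive control, 20 µM dose yields 30% or more activation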;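 also: 100% = tunicamycin at 10 µg/mL and 0% = DMSO only wells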
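Signal: luciferase luminescence; Assay system: CHO-XBP1 luciferase reporter cells; Amount: one thousand reporter cells per well; Dosing: 20 µM single concentration, DMSO 1%; Benchmarks: high control tunicamycin 10 µg/mL final, low control DMSO vehicle only; Schedule: 6 h compound exposure at 37 °C, 5% CO2; Evaluation: percent activation relative to tunicamycin reference.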
Lmaj promast = Leishmania major promastigote growth inhibition. hit rate 9% among 200,000. Leishmania major promastigotes, resazurin fluorescence viability. AID 1063. inhibition, % at 10 µM; in the data active = inhibition above about 50%;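 also: promastigotes grown with compound for 44 hours at 28 °C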
* = called active by the depositor; ? = inconclusive; nt = no result shown.

SMILES	T cruzi repl	UPR CHOP act	Dynein transport	CHOP inhibitor	XBP1 UPR activ	Lmaj promast
CCN1C/C(=C/c2cccs2)c2nc3ccccc3c(C(=O)O)c2C1	-7.0	-0.8	0.926	-9.0	0.8	nt
Cc1cc(Cl)cc(Br)c1OCCCCn1cncn1	35.0	-1.6	0.0214	29.0	0.1	93.0*
CC1(C)CNc2cc([N+](=O)[O-])ccc2S1	7.2	3.0	0.778	85.0*	0.9	11.0
Cn1c2ccccc2c(=O)c2ccc(C#CC3(O)CCCCC3)cc21	11.3	-2.3	nt	nt	-5.3	nt
CCCCC(=O)Nc1cc(-c2nc3ncccc3o2)ccc1C	-10.1	-1.6	0.387	42.7	-3.1	99.2*
COCC(=O)Oc1c(S(=O)(=O)c2ccc(C)cc2)c(C)nn1-c1ccccc1	5.6	0.3	0.934	5.1	-1.7	-15.7
Cc1ccc(-n2c(SCC(N)=O)nc3c(oc4ccccc43)c2=O)cc1	7.9	0.1	nt	nt	-2.9	nt
COC(=O)c1cc(C(=O)c2ccc(Cl)cc2Cl)cn1C	-20.7	3.6	1.09	71.7*	-1.2	-6.5
O=C(Nc1ccc(C(=O)Oc2ccccc2)c(O)c1)c1ccco1	-4.6	4.3	0.936	47.5	-1.5	55.0*
Cc1c(Cl)cccc1N=Cc1ccc([N+](=O)[O-])s1	50.8	-0.6	-0.168	61.4	3.0	100.5*
Cc1cc(C)c2nc(NNC(=O)c3ccc(S(=O)(=O)N4CCc5ccccc5C4)cc3)sc2c1	59.0*	0.0	2.68	43.8	1.7	99.3*
CCOc1ccc(C(=O)Oc2ccc(NC(C)=O)cc2)cc1	-13.6	-3.4	-0.109	83.2*	-1.6	-3.9
Cc1ncc(C[n+]2csc(CCOC(=O)C34CC5CC(CC(C5)C3)C4)c2C)c(N)n1	29.0	0.3	-1.46	20.4	-0.1	-4.8
CCCCCOc1ccc(/C(C)=N/NC2=NCCN2)cc1	44.0	2.5	nt	nt	3.0	nt
O=C(CCNc1ccc(F)cc1)c1cc2ccccc2o1	72.7*	0.7	0.6	23.2	-1.0	1.7
C[C@H](NC(=O)N1CCC(Cc2ccccc2)CC1)C(=O)O	11.0	2.4	nt	nt	-5.7	nt
C=CCn1c(-c2ccc(N)cc2)nc2ccccc21	4.0	2.7	-0.756	29.6	-0.6	24.4
CCN(CCCNC(=O)COc1cc(=O)n(C)c2ccccc12)c1ccccc1	21.1	0.7	-0.224	-18.1	-2.1	64.9*
COc1ccc(N(C)C(=O)c2ccc(NC(=O)CCS(=O)(=O)c3cccs3)cc2)cc1	-1.0	0.6	nt	nt	-4.4	nt
COC(=O)Nc1nc(-c2cc(Cl)ccc2Cl)cs1	80.1*	-0.3	-0.19	21.5	0.6	-1.4
CCCN(CCC)CCNC(=O)C1CCN(Cc2nc(-c3ccc(Cl)cc3)oc2C)CC1	72.5*	2.6	-0.553	-17.7	0.5	97.8*
COc1cc(CN2CCCN(C)CC2)cc([N+](=O)[O-])c1O	8.7	0.2	nt	nt	-2.6	nt
Cc1ccc(S(=O)(=O)NCC(C)n2cncn2)cc1 (stereo not drawn)	-4.9	1.7	nt	nt	-8.1	nt
Cc1ccc(C23CC4CC(CC(NC(=O)NCCN(C)C)(C4)C2)C3)cc1	59.1*	-0.1	1.94	20.5	1.1	99.0*
CC(C)C(NC(=O)c1ccc(C(C)(C)C)cc1)C(=O)N1CCCC1 (stereo not drawn)	-2.5	4.3	nt	nt	-3.5	nt
SMILES	T cruzi repl	UPR CHOP act	Dynein transport	CHOP inhibitor	XBP1 UPR activ	Lmaj promast
Cc1cccc(C)c1NC(=S)Nc1ccc(Cl)c(Cl)c1	1.9	-2.0	-0.818	12.6	-2.3	54.6*
COc1ccc2[nH]c(=O)c(CN(C(=O)NC3CCCCC3)C3CCCCC3)cc2c1	-7.1	-0.5	-0.0139	38.4	-1.0	99.7*
CN(CC(=O)Nc1ccc(F)c(F)c1F)c1cnccn1	63.7*	0.5	-1.34	74.3*	-1.6	10.4
COc1ccc(CN(C(=O)c2oc3ccccc3c2C)C2CCS(=O)(=O)C2)cc1 (stereo not drawn)	9.5	-0.4	-0.501	-10.3	1.8	54.2*
COc1ccc(/C=N/NC(=O)CC(=O)NCc2cccnc2)cc1[N+](=O)[O-]	-17.6	-0.3	nt	nt	-3.6	nt
Nn1c(SC/C=C/c2ccccc2)nnc1-c1cccnc1	-13.6	0.5	0.303	10.8	0.8	-0.2
O=C(CCNc1cccc(F)c1)c1cccc([N+](=O)[O-])c1	15.9	0.0	-1.73	4.2	-2.2	79.7*
O=C(CNC(=O)c1ccc(S(=O)(=O)N2CCCC2)cc1)N/N=C/c1ccc(F)cc1	-3.7	-0.2	-0.191	-11.4	-1.4	54.5*
COC(=O)C1=CN(Cc2cccs2)C=C(C(=O)OC)C1c1cccc(Cl)c1	22.4	-1.1	0.745	0.4	-1.1	-1.5
CCCn1c(C(C)Nc2nc(-c3ccc(Cl)c([N+](=O)[O-])c3)cs2)nc2cc(Cl)c(N3CCCCC3)cc21 (stereo not drawn)	7.3	1.9	nt	nt	-2.2	nt
O=C(NCC1(c2ccccc2)CCCC1)c1ccccc1	9.8	-1.5	-0.293	6.9	10.1	1.5
Cc1cccc(NC(=O)C(C)Sc2nc3nc(C)cc(C)n3n2)c1 (stereo not drawn)	nt	-0.4	nt	nt	-0.6	nt
Cn1cccc1C(=O)Nc1nc(-c2ccccn2)cs1	65.5*	3.0	1.14	-40.4	5.5	100.1*
COc1ccc(CCNS(=O)(=O)c2ccc(Br)cc2)cc1	4.0	-1.0	nt	nt	-4.4	nt
O=C(/C=C/c1cccc(O)c1)c1cccnc1	-11.9	-1.1	-2.74	-44.1	0.7	98.6*
Cc1c(CCOC(=O)C23CC4CC(CC(C)(C4)C2)C3)sc[n+]1Cc1ccccc1	?	0.8	-1.34	5.1	2.2	100.2*
COc1ccc(/C=N/Nc2cc(N(C)C)nc(N(C)C)n2)cc1	48.7	2.6	-1.53	18.1	-0.6	97.9*
N#CC1=C(N)OC2=C(CC/C2=C\c2ccc(F)cc2)C1c1ccc(F)cc1 (stereo not drawn)	-10.2	116.5*	-5.83	79.0*	6.5	100.5*
COc1ccccc1/C=C/C=N/n1c(C)nnc1C	-2.5	1.4	-0.276	6.5	2.4	-0.5
C/C(CC(=O)Nc1ccc(N(C)C)cc1)=N\NC(=O)Cc1csc(N)n1	4.2	0.7	-0.408	24.0	-1.1	75.3*
NNC(=O)c1cc(S(=O)(=O)N2CCOCC2)c[nH]1	nt	-0.2	nt	nt	-2.0	nt
CCCCOc1ccc(Cl)cc1CSc1nnc(CC)n1N	6.7	-0.4	-0.687	4.2	-1.9	87.9*
Cc1ccccc1-n1nnnc1SCC(=O)c1c(N)n(C2CC2)c(=O)[nH]c1=O	nt	-0.7	nt	nt	2.1	nt

High-throughput results deposited in PubChem by several laboratories.
